Counter-ions that a name gives are not always drawn.
Columns and labels:
[1] = biological target: T1, human estrogen sulfotransferase (SULT1E1) (Homo sapiens, UniProt P49888); assay: Inhibition of SULT1E1-catalyzed sulfation of [3H]estradiol; format: biochemical; conditions: 7.0 nM estradiol
T1 sequence (P49888 1-294): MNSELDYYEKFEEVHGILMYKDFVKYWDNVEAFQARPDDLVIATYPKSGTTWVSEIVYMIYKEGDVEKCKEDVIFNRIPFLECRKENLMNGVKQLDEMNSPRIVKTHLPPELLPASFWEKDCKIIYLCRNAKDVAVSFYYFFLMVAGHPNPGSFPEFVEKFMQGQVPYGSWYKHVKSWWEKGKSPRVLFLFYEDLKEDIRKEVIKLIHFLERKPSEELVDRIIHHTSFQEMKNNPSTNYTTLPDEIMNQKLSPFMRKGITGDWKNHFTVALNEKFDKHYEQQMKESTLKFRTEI
How it was run: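 Purified recombinant human enzyme expressed in E. coli BL21(DE3). Test compound added in ethanol at 0.01–10,000 nM. Equilibrated 3 min at 37 °C, started with 3.0 ng enzyme, run 4 min. Stopped with Tris-HCl pH 8.7 plus chloroform. Aqueous [3H]estradiol-3-sulfate counted by scintillation. Triplicates. IC50 fitted from % of control rate.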

[2] = metabolite in human plasma; ref Quinete et al., 2017; cited from earlier work
[3] = circulating steroid in humans; ref White and Porterfield, 2013; cited from earlier work

**Q.** With `Oc1ccc(-c2ccc(Cl)cc2)cc1` [4’-OH-PCB 3, 4-chloro-4’-hydroxybiphenyl] as the compound, how does the “fold higher IC50 value for SULT1E1 than 4-OH-PCB 11 and 4’-OH PCB 25” value [1] read?
**A.** The value was about 200 fold.

**Q.** For `Oc1ccc(-c2ccc(Cl)cc2Cl)cc1Cl` [4’-OH-PCB 25, 2,3’,4-trichloro-4’-hydroxybiphenyl], which “estimated half-life in human plasma” value [2] is on record?
**A.** The value was 6.5 years.

**Q.** With `O=S(=O)(O)Oc1ccc(-c2ccc(Cl)cc2Cl)cc1Cl` [4’-PCB 25 Sulfate, 2,3’,4-trichloro-4’-biphenylsulfate] as the compound, how does the “IC50 value for SULT1E1, fold greater than the estradiol concentration” value [1] read?
**A.** The value was “over 50 fold”.

**Q.** With `C[C@]12CC[C@H](O)CC1=CC[C@@H]1[C@@H]2CC[C@]2(C)C(=O)CC[C@@H]12` [DHEA, dehydroepiandrosterone] as the compound, how does the half-life [3] read?
**A.** Its half-life is 0.25 to 0.5 h.

**Q.** Which half-life [3] does the source give for `C[C@]12CC[C@H](OS(=O)(=O)O)CC1=CC[C@@H]1[C@@H]2CC[C@]2(C)C(=O)CC[C@@H]12` [DHEA-sulfate, dehydroepiandrosterone sulfate] here?
**A.** The half-life was 7 to 10 h.
